Measurements taken from ChEMBL document CHEMBL3526015, “Metabolism of the c-Fos/activator protein-1 inhibitor T-5224 by multiple human UDP-glucuronosyltransferase isoforms” (Drug Metab Dispos, 2011).

Key:
[1] = molecular target: T1, UDP-glucuronosyltransferase 1A3 (Homo sapiens, UniProt P35503); test: Substrate inhibition of human UGT1A3-mediated T-5224 hydroxyl O-glucuronide formation after 10 to 60 mins in presence of UDP-glucuronic acid by HPLC method; type: ADME
T1 sequence (P35503 whole entry): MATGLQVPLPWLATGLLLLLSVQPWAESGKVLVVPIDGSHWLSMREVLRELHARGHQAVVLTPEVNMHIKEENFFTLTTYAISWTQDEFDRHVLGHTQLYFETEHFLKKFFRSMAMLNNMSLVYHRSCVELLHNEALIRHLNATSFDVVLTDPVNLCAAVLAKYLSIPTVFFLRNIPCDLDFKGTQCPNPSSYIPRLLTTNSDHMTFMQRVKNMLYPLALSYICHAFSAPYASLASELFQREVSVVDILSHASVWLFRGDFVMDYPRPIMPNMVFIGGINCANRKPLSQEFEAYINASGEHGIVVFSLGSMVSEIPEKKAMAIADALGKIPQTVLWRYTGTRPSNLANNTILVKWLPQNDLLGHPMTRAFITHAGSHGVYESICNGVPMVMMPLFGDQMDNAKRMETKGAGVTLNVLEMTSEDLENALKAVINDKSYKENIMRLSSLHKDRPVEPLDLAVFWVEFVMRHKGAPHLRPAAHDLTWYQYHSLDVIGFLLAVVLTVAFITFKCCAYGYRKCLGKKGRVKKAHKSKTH
Summary of the method: (§1)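 Recombinant human UGT1A1, UGT1A3 or UGT1A8 from baculovirus-infected insect cells (0.1 mg protein/mL) in 50 mM Tris-HCl pH 7.5, 8 mM MgCl2, alamethicin, 2% DMSO. T-5224 at 1–50 μM with 2 mM UDPGA for 60 min at 37°C. HPLC with UV at 290 nm. Triplicates fitted to a substrate-inhibition model. kcat uses UGT content quantified by immunoblot against recombinant UGT1A1/UGT2B4 standards.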

[2] = molecular target: T2, UDP-glucuronosyltransferase 1A8 (Homo sapiens, UniProt Q9HAW9); test: Substrate inhibition of human UGT1A8-mediated T-5224 hydroxyl O-glucuronide formation after 10 to 60 mins in presence of UDP-glucuronic acid by HPLC method; type: ADME; summary of the method: as §1
T2 sequence (Q9HAW9 whole entry): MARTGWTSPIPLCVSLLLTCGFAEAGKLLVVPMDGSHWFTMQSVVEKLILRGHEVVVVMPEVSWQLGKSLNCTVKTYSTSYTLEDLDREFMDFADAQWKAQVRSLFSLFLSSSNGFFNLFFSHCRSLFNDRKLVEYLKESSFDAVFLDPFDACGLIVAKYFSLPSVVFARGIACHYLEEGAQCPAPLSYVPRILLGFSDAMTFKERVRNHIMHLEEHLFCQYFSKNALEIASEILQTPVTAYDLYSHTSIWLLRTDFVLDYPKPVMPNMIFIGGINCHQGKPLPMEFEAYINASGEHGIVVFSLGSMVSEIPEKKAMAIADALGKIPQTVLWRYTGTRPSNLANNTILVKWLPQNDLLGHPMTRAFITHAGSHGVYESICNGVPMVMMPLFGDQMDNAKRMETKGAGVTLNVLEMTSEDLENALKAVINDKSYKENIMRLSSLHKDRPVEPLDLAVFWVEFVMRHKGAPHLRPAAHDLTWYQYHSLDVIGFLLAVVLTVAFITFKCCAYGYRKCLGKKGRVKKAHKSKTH

[3] = Drug metabolism in human intestinal microsomes assessed as Vmax/Km ratio for T-5224 acyl O-glucuronide formation per mg protein after 10 to 60 mins by HPLC method; type: ADME, Intestine, Microsome
Summary of the method: (§2)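 Pooled liver microsomes (0.5 mg/mL) were incubated 10 min. Pooled intestinal microsomes (0.25 mg/mL) ran 10 min at T-5224 10–50 μM and 20 min at 1–5 μM. Buffer was 50 mM Tris-HCl pH 7.5 with 8 mM MgCl2, alamethicin and 2 mM UDPGA, at 37°C, in triplicate. Glucuronides G2/G3 were read by HPLC at 290 nm and fitted for Vmax/Km.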

[4] = Drug metabolism in human intestinal microsomes assessed as T-5224 hydroxyl O-glucuronide formation per mg protein after 10 to 60 mins by HPLC method; type: ADME, Intestine, Microsome; summary of the method: as §2
[5] = molecular target: T1, UDP-glucuronosyltransferase 1A3; test: Drug metabolism assessed as human UGT1A3-mediated T-5224 acyl O-glucuronide formation at 5 to 50 uM after 60 mins in presence of UDP-glucuronic acid by HPLC method; type: ADME; details: recombinant enzyme, 1 h
[6] = molecular target: T1, UDP-glucuronosyltransferase 1A3; test: Drug metabolism assessed as human UGT1A3-mediated T-5224 hydroxyl O-glucuronide formation at 5 to 50 uM after 60 mins in presence of UDP-glucuronic acid by HPLC method; type: ADME; details: recombinant enzyme, 1 h
Liver microsome = test: Drug metabolism in pooled human liver microsomes assessed as T-5224 hydroxyl O-glucuronide formation in presence of UDPGA by LC-MS/MS method; type: ADME
[7] = Substrate inhibition of T-5224 acyl O-glucuronide formation in human intestinal microsomes after 10 to 60 mins by HPLC method; parameters: species or system Intestine, Microsome
Summary of the method: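 Pooled liver (0.5 mg protein/mL) or intestinal (0.25 mg protein/mL) microsomes in 50 mM Tris-HCl pH 7.5, 8 mM MgCl2, alamethicin, 2% DMSO. T-5224 at 1–50 μM, 5 min preincubation at 37°C, started with 2 mM UDPGA. Incubated 10 min, or 20 min for intestinal microsomes at 1–5 μM. Acetonitrile stop, glucuronides by HPLC at 290 nm. Triplicates fitted to a substrate-inhibition model.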

[8] = Drug metabolism in pooled human intestinal microsomes assessed as T-5224 hydroxyl O-glucuronide formation at 10 uM after 10 mins by HPLC method; type: ADME, Intestine, Microsome
Summary of the method: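 T-5224 at 10 μM incubated for 10 min at 37°C with UDPGA (2 mM) in pooled liver (0.5 mg protein/mL) or intestinal (0.25 mg protein/mL) microsomes. Buffer was 50 mM Tris-HCl pH 7.5 with 8 mM MgCl2 and alamethicin, after 5 min preincubation. Stopped with acetonitrile; glucuronides quantified by HPLC at 290 nm.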

[9] = Drug metabolism assessed as human CYP2C9*1-mediated metabolite formation at 2 uM after 30 mins by HPLC method; type: ADME; details: 0.5 h
Summary of the method: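 Each recombinant human P450 was used at 50 pmol/mL with an NADPH-generating system and 2 μM 14C-T-5224 (0.5% DMSO final). Buffer was 100 mM Tris-HCl pH 7.5, except 100 mM potassium phosphate pH 7.4 for CYP2A6 and CYP2C9*1. Incubation ran 30 min at 37°C and was stopped with acetonitrile/methanol. Radioactive metabolite peaks were detected by C18 HPLC.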

Ki [1]: 2550 nM
Ki [2]: 3640 nM
Vmax/Km [3]: 40.9 µL/min
Vmax [4]: 106 pmol/min
Drug metabolism [5]: metabolite_detected
Drug metabolism [6]: metabolite_detected
Drug metabolism (Liver microsome): metabolite_detected
Ki [7]: 2640 nM
Drug metabolism [8]: metabolite_detected
Drug metabolism [9]: metabolite_not_detected
Compound: O=C(O)CCc1cc(C(=O)c2ccc(OC3CCCC3)cc2O)ccc1OCc1ccc2c(O)noc2c1
